FGF22 binding: binders of human FGF22 protein, primary screen, FGF22 synaptogenesis inhibitor project, biophysical, thermal shift, single point; activity (Tm shift, normalised), % at 9.99 µM; Fibroblast growth factor 22 (Homo sapiens), Q9HCT0; recombinant FGF22 thermal shift, SYPRO orange fluorescence; percent of sucrose octasulfate shift, DMSO zero; 340,000 tested, 1.5% active; AID 651658, 2012;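 active means mean Tm shift, scaled 0 neutral to 100 positive control, at about 1.3% or above, every replicate too, limit read from the data; inconclusive means no clear call, values can overlap the other calls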
Target sequence (Q9HCT0 whole entry, looked up): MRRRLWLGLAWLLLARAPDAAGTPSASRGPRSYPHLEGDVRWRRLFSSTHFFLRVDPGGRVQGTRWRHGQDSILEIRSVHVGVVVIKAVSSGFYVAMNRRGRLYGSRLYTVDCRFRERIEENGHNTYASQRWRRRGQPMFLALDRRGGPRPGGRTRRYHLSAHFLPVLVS
ARNT TACC3 PPI: disruptors of ARNT/TACC3 protein interaction, primary screen, biochemical, AlphaScreen, single concentration | AID 623870, 2012 | 390,000 tested, 0.66% active | AlphaScreen His-ARNT PAS-B/GST-TACC3 binding, luminescence; TACC3 fragment carries E629A point mutation | inhibition, % at 9.99 µM;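 active means mean inhibition of replicates at least 50% and at least half of replicates each reaching 50%; inconclusive means half or more replicates reach 50% but mean below 50%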;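 further: 0% = complete ARNT plus TACC3 wells and 100% = ARNT alone without TACC3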
DENV2 CPE: inhibitors of DENV2 cytopathic effect, primary screen, cell-based, plate reader, single concentration | DENV2-infected cells, cytopathic effect rescue | CPE inhibition, % at 9.99 µM | 350,000 tested, 1.7% active | AID 651640, 2012; in the data active means CPE inhibition above about 20%, passing the limit was not always enough; inconclusive means no clear call, values can overlap the other calls; tested in BHK-21 cells;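 further: 0% = median of neutral control wells and 100% = median of positive control wells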
Xi reactivation: activators of inactive X chromosome reactivation, primary screen, imaging, XiGFP fibroblasts, GFP high-content imaging, set 2 | 360,000 tested, 0.055% active | XiGFP mouse fibroblasts, % GFP-positive cells imaging, 3 d; cells co-treated with 5-aza-dC sensitizer; scaled so ellipticine positive control = 100% | activation, % at 7.58 µM;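 active means mean normalized replicate activation at least 10% and every replicate at or above 10%; inconclusive means only one of the two criteria met; inactive means mean below 10% and not all replicates reach 10%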;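 further: 0% = median of on-plate neutral control wells and 100% = ellipticine 6 µM median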
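System: 68-5-11 XiGFP fibroblast line; Timing: 3 days compound exposure; Compound dosing: one concentration, pinned; Benchmarks: positive control ellipticine, 6 µM final; Buffer or medium: DMEM containing 5-aza-dC.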
SIRT5 block: SIRT5 desuccinylase inhibitors, primary screen, biochemical, fluorescence imaging, single point, set 5; Purified SirT5, succinyl-peptide AMC, trypsin-coupled fluorescence; inhibition, % at 15 µM; 330,000 tested, 1.1% active; in the data active means inhibition above about 15%; inconclusive means no clear call, values can overlap the other calls
Target sequence (Q9NXA8 whole entry, looked up): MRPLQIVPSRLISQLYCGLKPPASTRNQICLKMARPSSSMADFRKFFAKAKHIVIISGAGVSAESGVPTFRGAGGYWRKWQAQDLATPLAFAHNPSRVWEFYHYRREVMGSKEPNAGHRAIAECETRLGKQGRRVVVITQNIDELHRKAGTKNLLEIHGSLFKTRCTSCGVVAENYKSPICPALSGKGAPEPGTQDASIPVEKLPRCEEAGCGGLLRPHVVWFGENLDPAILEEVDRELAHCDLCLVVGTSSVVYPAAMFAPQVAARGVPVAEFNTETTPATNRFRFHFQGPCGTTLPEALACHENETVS
FN deposit inh: inhibitors of fibronectin matrix deposition, primary screen, AH1F cells, Alexa488-fibronectin fluorescence, plate reader | AH1F fibroblasts, overnight | inhibition, % at 12.6 µM | 350,000 tested, 0.086% active | AID 743247, 2014;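 active means mean inhibition across replicates of 30% or more, regardless of how many single replicates reach that level; inconclusive means mean under 30% yet at least half of replicates reach 30%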;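 further: positive control wells lacked labelled fibronectin entirely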
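material = AH1F fibroblast monolayer depositing Alexa488-labelled fibronectin into matrix | amount = 10000 AH1F cells/well | buffer or medium = DMEM plus 2% serum, read in PBS | incubation = 1 h cell adhesion before compound, then overnight fibronectin incubation | detection = fluorescence at 485 nm excitation, 525 nm emission | evaluation = percent inhibition as loss of matrix-bound fibronectin fluorescence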
* marks the source's active call; other numbers are inactive results; ? = inconclusive; nt = not tested or not shown. A selection: hits, their analogues and other compounds. The true share with any hit is near 3.8%.

SMILES	FGF22 binding	ARNT TACC3 PPI	DENV2 CPE	Xi reactivation	SIRT5 block	FN deposit inh
C[C@H]1CCCCO[C@H](CN(C)C(=O)Nc2cccc3ccccc23)[C@@H](C)CN([C@@H](C)CO)C(=O)c2cc(NC(=O)CCCN(C)C)ccc2O1	-1.0	10.4	-16.8	0.0	-11.6	nt
Cc1nc2cc(C(=O)N3CCc4ccccc43)ccc2n1-c1ccc(F)c(F)c1	0.3	6.2	8.3	0.1	16.0*	9.0
COc1ccc(CNC(=O)N(C)C[C@@H]2OCc3ccccc3-c3ccccc3C(=O)N([C@@H](C)CO)C[C@@H]2C)cc1	0.0	-20.1	2.8	-0.5	0.9	-5.3
C[C@H]1CN([C@@H](C)CO)C(=O)c2cc(NC(=O)Nc3ccc(C(F)(F)F)cc3)ccc2O[C@@H]1CN(C)Cc1ccccc1	26.9*	-7.4	17.4	-1.2	-0.1	nt
CC(C)NC(=O)N1CCCCN2[C@H](CO)[C@@H](c3ccc(C#CC4CC4)cc3)[C@H]2C1	0.3	-1.9	38.8*	-0.1	-0.5	nt
C[C@@H]1CN([C@H](C)CO)C(=O)c2cccc(NC(=O)Nc3ccccc3)c2O[C@H]1CN(C)C(=O)Nc1cccc2ccccc12	-0.9	-3.6	9.5	5.5	-1.5	-1.4
CCCNC(=O)c1cc2c(c(-c3cccc(-c4cccc(F)c4)c3)n1)[C@H](CCO)N([S@@](=O)C(C)(C)C)C2	-0.2	1.3	-1.1	nt	3.7	nt
CC=Cc1ccc2n(c1=O)C[C@H]1[C@H](CO)[C@@H](C(=O)N[C@H](C)c3ccccc3)[C@@H]2N1CC1CC1 (mixture of isomers)	-0.1	-3.7	9.3	0.1	-0.1	nt
COc1ccc(S(=O)(=O)N(C)C[C@@H]2Oc3cc(C#CC4CCCC4)ccc3S(=O)(=O)N([C@H](C)CO)C[C@H]2C)cc1	0.3	15.7	-3.2	1.4	19.1*	0.4
O=C(c1ccc2c(c1)N(Cc1ccc(F)cc1)CCS2)N1CCOCC1	0.0	8.5*	7.2	0.0	-3.8	-6.6
Cc1cccc2c1-c1sc(C(=O)N3CCCCC3)cc1CO2	0.0	4.8	3.9	0.2	nt	-15.8
CN(CC(=O)NC1CCN(Cc2ccccc2)CC1)S(=O)(=O)c1ccc2c(c1)c(=O)n(C)c(=O)n2C	43.2*	-0.3	1.2	0.2	-6.3	12.6
COc1ccc(C#Cc2ccc3c(c2)[C@]2(C(=O)N3)[C@H](C(=O)N3CCN(c4ncccn4)CC3)[C@H]3C(=O)O[C@H](c4ccccc4)[C@H](c4ccccc4)N3[C@@H]2c2ccc(OCCO)cc2)cc1	0.1	23.7	-7.6	nt	22.8*	nt
Cc1nc(N)sc1-c1csc(Nc2cccc(C(=O)O)c2)n1	0.0	52.2*	3.6	0.2	27.4*	7.3
COc1cccc(CNC(=O)COC(=O)c2c(NC(C)=O)sc(C)c2C)c1	43.0*	-5.3	-1.0	0.3	-1.5	5.9
CCOC(=O)N1CCN(C(=O)C2CCCN(S(=O)(=O)c3cccnc3)C2)CC1 (centres undefined)	-0.2	-0.9	8.0	0.2	-2.4	-4.3
O=C(C[C@H]1CC[C@@H]2[C@H](COC[C@H](O)CN2S(=O)(=O)c2cccc(F)c2)O1)Nc1ccc(-c2ccccc2)cc1	1.1	5.9	-13.2	0.2	7.4	-12.3
CCOC(=O)c1cnc(-n2[nH]c(C)c(Cc3ccccc3)c2=O)[nH]c1=O	0.1	74.9*	2.1	0.0	3.1	2.2
N#Cc1cccnc1N1CCN(C(=O)c2ccccc2)CC1	0.0	-1.1	52.1*	0.1	-7.0	1.6
CCCNC(=O)C[C@@H]1CC[C@H]2[C@H](COc3ccc(NC(=O)c4cccc(F)c4)cc3C(=O)N2C)O1	-0.1	-1.5	-3.8	0.3	-1.7	-5.6
COc1ccc2nc(/N=C\N(C)C)sc2c1	nt	-6.0	nt	nt	nt	-12.0
CCCC#Cc1ccc2c(c1)O[C@@H](CN(C)C(=O)c1cnccn1)[C@H](C)CN([C@H](C)CO)S2(=O)=O	-0.4	4.6	1.2	0.2	-2.3	-15.3
CC(=O)N1CCCCN2[C@@H](CO)[C@H](c3ccc(Br)cc3)[C@@H]2C1	0.9	2.7	0.8	0.2	17.0*	nt
O=C(NC[C@H]1CC[C@H]2[C@H](CN2C(=O)Cc2ccncc2)O1)C1CCOCC1	nt	nt	-0.3	nt	0.0	nt
C[C@H]1CCCCO[C@@H](CN(C)S(=O)(=O)c2ccc(F)cc2)[C@@H](C)CN([C@@H](C)CO)C(=O)c2cc(NS(=O)(=O)c3ccc(F)cc3)ccc2O1	-0.1	7.2	2.4	0.0	nt	-5.3
SMILES	FGF22 binding	ARNT TACC3 PPI	DENV2 CPE	Xi reactivation	SIRT5 block	FN deposit inh
CO[C@@H](CN(C)Cc1cc(F)ccc1F)[C@@H](C)CN(C(=O)Nc1ccc(C(F)(F)F)cc1)[C@@H](C)CO	0.0	4.5	?	nt	12.0	nt
CN1c2ccc(-c3ccccc3F)cc2[C@@H]2[C@@H](CCN2C(=O)Nc2cc(F)ccc2F)[C@@H]1CO	-0.1	13.4	41.6*	0.1	nt	3.0
Cc1ccc(NCC(=O)N/N=C/c2cccc(Br)c2)cc1	0.3	-4.9	30.8*	0.0	15.6*	-9.1
CN1N=C(C(C)(C)C)CC1=O	-0.2	8.1	6.6	0.0	0.9	1.4
Cc1ccc(S(=O)(=O)N(C)C[C@H]2Oc3cc(C#Cc4ccccc4)ccc3S(=O)(=O)N([C@@H](C)CO)C[C@H]2C)cc1	0.1	7.8	-3.7	0.9	11.8	-3.7
Cc1noc(C)c1S(=O)(=O)Nc1ccc2c(c1)C(=O)N([C@@H](C)CO)C[C@H](C)[C@@H](CN(C)S(=O)(=O)c1cccs1)O2	-0.3	-7.3	-8.7	0.1	-2.0	nt
CNC(=O)C[C@H]1CC[C@H]2[C@@H](COC[C@H](O)CN2Cc2ccc(C(F)(F)F)cc2)O1	0.2	-4.9	-5.7	0.5	0.0	-3.4
CC1=NN(c2ccccc2)C(c2ccco2)C1 (centres undefined)	0.1	-5.4	6.9	0.2	-1.0	16.8
CN(C)C(=O)c1cccc(-c2ccc(C3[C@H]4CNC[C@@H]3N4C(=O)NC3CCCC3)cc2)c1 (some centres undefined)	nt	nt	9.9	0.1	0.3	-6.5
CN(C)c1ccc(C2Nc3ccccc3C(=O)N2NS(C)(=O)=O)cc1 (centres undefined)	0.0	-16.5	0.8	0.0	31.4*	-0.7
CC(=O)N(NC(=O)c1ccccc1Cl)C1CC(=O)N(c2ccc(C)cc2)C1=O (centres undefined)	nt	46.6*	nt	nt	nt	-5.3
C[C@@H]1CN([C@@H](C)CO)C(=O)c2cc(NS(=O)(=O)c3ccc(Cl)cc3)ccc2O[C@@H](C)CCCCO[C@H]1CN(C)C(=O)c1ccccc1	-0.4	-4.2	-12.2	0.0	-0.6	10.2
O=C(O)C[C@H]1C[C@H]2c3cc(NC(=O)NC4CCCC4)ccc3O[C@H]2[C@H](CO)O1	-0.2	-5.2	35.5*	0.0	-1.1	-0.6
Cc1ccc(S(=O)(=O)Nc2ccc3c(c2)C(=O)N([C@@H](C)CO)C[C@H](C)[C@@H](CN(C)Cc2ccc(C(=O)O)cc2)OCCCC[C@H](C)O3)cc1	nt	0.0	-4.3	0.5	-3.1	1.5
COc1ccc(CCNC(=O)CCCn2c(=S)[nH]c3ccsc3c2=O)cc1OC	43.1*	nt	5.7	-0.1	nt	-0.4

Bioassay records deposited in PubChem BioAssay by Broad Institute.
